Screens as filed in PubChem BioAssay.
An excerpt weighted towards active compounds, which were near 2.9% of everything screened.
ERAP1 inh = inhibitors of human ERAP1 aminopeptidase. Q9NZ08. recombinant ERAP1, Leu-AMC fluorescence, 60 min. inhibition, % at 10.7 µM. 340,000 compounds, 0.15% hits;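 active means mean replicate inhibition of at least 30%, or all replicates individually reaching that 30% level; inactive means mean below 30% and not every replicate reaching it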;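 further: 0% = neutral control wells and 100% = L-leucinethiol positive control wells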
CAL PDZ FP-1 = human CAL PDZ-peptide interaction inhibition; Q9HD26; purified CAL PDZ, TMR-peptide fluorescence polarization, 1 h; inhibition, % at 20 µM; 330,000 compounds, 0.02% hits;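 active means highest replicate inhibition of at least 40%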;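 further: plate controls were DMSO neutral control wells for no effect and unlabeled competitor peptide control wells for full effect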
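Material: tagged CAL PDZ domain; buffer or medium: 25 mM sodium phosphate pH 7.4, 150 mM NaCl, TCEP, IgG, Thesit; compound dosing: single point, 20 µM; schedule: 1 h incubation at room temperature before polarization reading; measured by: FP readout, S and P plane fluorescence; read-out basis: percent inhibition from loss of millipolarization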
DENV2 CPE = protects cells from dengue virus 2 cytopathic effect. DENV2-infected cells, cytopathic effect rescue, plate reader. CPE inhibition, % at 9.99 µM. 350,000 compounds, 1.7% hits; in the data active means CPE inhibition above about 20%, passing the limit was not always enough; tested in BHK-21 cells;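 further: 0% = median of neutral control wells and 100% = median of positive control wells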
S100A4 MyoIIA = blocks human S100A4 binding to myosin IIA peptide; inhibition, % at 10.7 µM; 360,000 compounds, 0.14% hits; S100A4/TAMRA-MyoIIA peptide fluorescence polarization; AID 652163;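 active means mean inhibition of at least 70% across replicates, with every replicate also reaching that level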
Target sequence (P26447 whole entry, looked up): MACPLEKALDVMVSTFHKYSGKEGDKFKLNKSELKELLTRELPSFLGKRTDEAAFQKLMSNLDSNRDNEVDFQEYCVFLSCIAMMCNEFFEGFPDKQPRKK
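Test system: S100A4 monomer protein; Medium: HEPES pH 7.2 with CaCl2, KCl, NaCl, DTT, Triton; Probe or stimulus: TAMRA-labelled myosin IIA heavy-chain peptide probe, 5 nM; Doses: one dose per compound; Times: polarization read 5 min after assay mix addition, stable 5–60 min; Benchmarks: neutral control DMSO, positive control TFP.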
SIRT5 block = sirtuin-5 (human) deacylase inhibition; Q9NXA8; Purified SirT5, succinyl-peptide AMC, trypsin-coupled fluorescence; inhibition, % at 15 µM; 330,000 compounds, 1.1% hits; in the data active means inhibition above about 15%
Target sequence (Q9NXA8 whole entry, looked up): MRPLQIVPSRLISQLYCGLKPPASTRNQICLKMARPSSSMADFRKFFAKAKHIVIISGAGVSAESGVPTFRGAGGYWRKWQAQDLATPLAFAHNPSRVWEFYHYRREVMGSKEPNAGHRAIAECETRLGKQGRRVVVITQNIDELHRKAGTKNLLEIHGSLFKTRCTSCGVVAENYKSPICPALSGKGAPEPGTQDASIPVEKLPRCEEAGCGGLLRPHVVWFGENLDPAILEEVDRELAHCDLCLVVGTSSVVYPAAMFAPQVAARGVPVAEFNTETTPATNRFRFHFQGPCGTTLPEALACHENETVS
CAL PDZ FP-2 = blocks peptide binding to the human CAL PDZ domain; 300,000 compounds, 0.92% hits; inhibition, % at 24.9 µM; AID 602252; purified CAL PDZ, TMR-peptide fluorescence polarization, 1 h; Q9HD26;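 active means mean inhibition of at least 30% with at least half of replicates also reaching 30%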;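 further: 0% = DMSO neutral control and 100% = excess unlabeled competitor peptide PRC23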
An asterisk follows results filed as active.

Results for COCCNC(=O)C1CCCN(C(=O)c2cc(C)n(C(C)(C)C)n2)CC1 (centres undefined) ?
ERAP1 inh: -3; DENV2 CPE: -2; S100A4 MyoIIA: 2

What do the screens show for `CC(=O)Nc1cccc(-c2ccnc3c2CC(C(=O)NCc2ccncc2)O3)c1` (centres undefined)?
ERAP1 inh: -6; DENV2 CPE: -8; S100A4 MyoIIA: -6

What do the screens show for `COc1ccc(CNC(=O)C(C)N2C(=O)NC3(CCCCCCC3)C2=O)cc1` (centres undefined)?
ERAP1 inh: -3; CAL PDZ FP-1: 2; DENV2 CPE: 87*; S100A4 MyoIIA: 2; SIRT5 block: -1; CAL PDZ FP-2: 0

What do the screens show for `C[C@H](CO)N1C[C@H](C)[C@H](CN(C)C(=O)Nc2ccc(F)cc2)Oc2ccc(NC(=O)CCC(F)(F)F)cc2CC1=O`?
ERAP1 inh: -1; DENV2 CPE: 25*; S100A4 MyoIIA: -8; SIRT5 block: 1

What do the screens show for `COc1ccc2c3c(n(C)c2c1)[C@H](CO)N(C(=O)C1CCCCC1)CC31CCN(C(=O)c2ccncc2)CC1`?
ERAP1 inh: -2; DENV2 CPE: 7; S100A4 MyoIIA: 0

How did CO[C@H]1CN(C)C(=O)c2ccc(NC(=O)C3CC3)cc2OC[C@@H](C)N(C(=O)c2ccccc2F)C[C@H]1C do in these assays?
ERAP1 inh: 3; DENV2 CPE: -8; S100A4 MyoIIA: -10; SIRT5 block: 18*

What do the screens show for `C[C@@H]1CN([C@H](C)CO)C(=O)c2cc(NC(=O)c3ccccc3)ccc2O[C@@H](C)CCCCO[C@@H]1CN(C)S(=O)(=O)c1cccs1`?
DENV2 CPE: -5

What do the screens show for `Cc1ccnc(NC(=O)C(Cc2ccccc2)NC(=O)c2ccccc2)c1` (centres undefined)?
ERAP1 inh: -2; CAL PDZ FP-1: 0; DENV2 CPE: 38*; S100A4 MyoIIA: 2; SIRT5 block: -2

How did Cc1cc(C)c(S(=O)(=O)NCc2ccc3c(c2)OCO3)cc1C do in these assays?
ERAP1 inh: 3; CAL PDZ FP-1: 0; DENV2 CPE: 3; S100A4 MyoIIA: 6; CAL PDZ FP-2: 0

Results for C[C@H]1CN([C@@H](C)CO)C(=O)Cc2cc(NS(=O)(=O)c3ccccc3)ccc2O[C@@H]1CN(C)CC1CC1 ?
ERAP1 inh: -5; DENV2 CPE: 0; S100A4 MyoIIA: -5; SIRT5 block: 0

How did CC(=O)N1CC[C@@H]2[C@H]1c1cc(-c3ccc(C#N)cc3)ccc1N(C)[C@@H]2CO do in these assays?
ERAP1 inh: -2; DENV2 CPE: -1; S100A4 MyoIIA: 11; SIRT5 block: -24

What do the screens show for `C[C@@H]1CCCCO[C@H](CN(C)C(=O)Nc2ccc(C(F)(F)F)cc2)[C@@H](C)CN([C@H](C)CO)C(=O)c2cc(NS(=O)(=O)c3ccc(F)cc3)ccc2O1`?
ERAP1 inh: 0; DENV2 CPE: 21*; S100A4 MyoIIA: -4; SIRT5 block: -2

What do the screens show for `O=C(C[C@@H]1CC[C@@H](NC(=O)Cc2ccccn2)[C@H](CO)O1)NCCc1ccccc1`?
ERAP1 inh: 0; DENV2 CPE: 2; S100A4 MyoIIA: -10; SIRT5 block: 3

What do the screens show for `OCCC1CN(Cc2cnc(N3CCCC3)s2)CCN1C1CCCC1` (centres undefined)?
ERAP1 inh: 3; CAL PDZ FP-1: 0; DENV2 CPE: -2; S100A4 MyoIIA: -2; SIRT5 block: -2; CAL PDZ FP-2: 2

Results for C[C@H](CO)N1C[C@H](C)[C@@H](CN(C)C(=O)CCC(F)(F)F)OCCCC[C@H](C)Oc2ccc(NS(=O)(=O)c3ccc(Cl)cc3)cc2C1=O ?
ERAP1 inh: 4; DENV2 CPE: -3; S100A4 MyoIIA: 11; SIRT5 block: 13

Results for COC(=O)c1ccc2nc(-c3ccc(C)cc3)c(Cc3ccccc3)n2c1 ?
ERAP1 inh: -3; DENV2 CPE: -5; S100A4 MyoIIA: -9; SIRT5 block: 24*

Results for CC(C)(C)OC(=O)N1CCC[C@H]1C(=O)NCc1ccc(Cl)cc1Cl ?
ERAP1 inh: 0; CAL PDZ FP-1: -1; DENV2 CPE: 4; S100A4 MyoIIA: -3; SIRT5 block: -4; CAL PDZ FP-2: -3

What do the screens show for `Cc1c(NC2(C#N)CCCC2)c(=O)n(-c2ccccc2)n1C`?
CAL PDZ FP-1: -1; CAL PDZ FP-2: 78*

How did COc1ccc(NC(=O)N(C)C[C@@H]2Oc3ccc(NS(C)(=O)=O)cc3CC(=O)N([C@H](C)CO)C[C@@H]2C)cc1 do in these assays?
ERAP1 inh: 0; DENV2 CPE: 34*; S100A4 MyoIIA: -5; SIRT5 block: -2

Results for C[C@H]1CN([C@@H](C)CO)C(=O)Cc2cc(N(C)C)ccc2O[C@@H]1CN(C)C(=O)Nc1cccc2ccccc12 ?
ERAP1 inh: -1; DENV2 CPE: -4; S100A4 MyoIIA: 10; SIRT5 block: 2

What do the screens show for `C[C@H]1CCCCO[C@H](CN(C)Cc2ccc(Cl)c(Cl)c2)[C@@H](C)CN([C@@H](C)CO)C(=O)c2cc(NS(=O)(=O)c3ccccc3)ccc2O1`?
ERAP1 inh: 4; DENV2 CPE: -13; S100A4 MyoIIA: -7; SIRT5 block: 0

What do the screens show for `Cc1ccc(-n2nc3c(=O)n(CC(=O)NCc4cccs4)nc(C)c3c2C)cc1`?
ERAP1 inh: -2; CAL PDZ FP-1: 0; DENV2 CPE: 54*; S100A4 MyoIIA: 4; SIRT5 block: 0; CAL PDZ FP-2: -7

What do the screens show for `O=c1c2ccccc2sn1-c1ccc(F)cc1`?
ERAP1 inh: 52*; CAL PDZ FP-1: -2; DENV2 CPE: -3; S100A4 MyoIIA: 1; CAL PDZ FP-2: -2

How did CN(C)CCCNC(=O)[C@H]1[C@H](CO)[C@H]2Cn3c(cccc3=O)[C@@H]1N2C(=O)Nc1cc(F)ccc1F do in these assays?
DENV2 CPE: inconclusive; SIRT5 block: -2

What do the screens show for `CC1(C)C[C@H]2C3=CCC4[C@@]5(C)CC[C@H](O)[C@](C)(CO)C5CC[C@@]4(C)[C@]3(C)C[C@H]3O[C@@H]1[C@H](O)[C@]32CO` (some centres undefined)?
ERAP1 inh: 2; CAL PDZ FP-1: 0; DENV2 CPE: 41*; S100A4 MyoIIA: -1; SIRT5 block: 2; CAL PDZ FP-2: -3

What do the screens show for `N#C[C@@H]1[C@@H](c2ccc(C#CC3CCCCC3)cc2)[C@H](CO)N1C(=O)Cc1ccccn1`?
ERAP1 inh: -1; DENV2 CPE: 67*; S100A4 MyoIIA: -10; SIRT5 block: 1
